Compounds with a hit are over-represented: about 1.1% of the library has one in this group of screens.
CAL PDZ FP-1: untagged CAL PDZ binding inhibitors, primary screen, biochemical, fluorescence polarization, HTS. Golgi-associated PDZ and coiled-coil motif-containing protein (Homo sapiens), Q9HD26. purified CAL PDZ, TMR-peptide fluorescence polarization, 1 h. inhibition, % at 24.9 µM. 300,000 tested, 0.92% active. AID 602252, 2012;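 active = mean inhibition of at least 30% with at least half of replicates also reaching 30%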;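 note: 0% = DMSO neutral control and 100% = excess unlabeled competitor peptide PRC23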
LANA DNA inh: inhibitors of KSHV C-LANA binding to DNA, primary screen, biochemical, fluorescence polarization, FAM-LBS DNA, MBP-C-LANA, single point. Kaposi's sarcoma herpesvirus LANA C-terminal domain (residues 932-1162) DNA binding. inhibition, % at 9 µM. 340,000 tested, 0.078% active;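 active = highest replicate inhibition at or above 60% at 9 µM, even if other replicates fall short; inactive = all replicates below 60% inhibition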;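 note: 0% = neutral control wells and 100% = 4 µM acridine orange control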
Keap1 Nrf2 FP: Keap1-Nrf2 protein-protein interaction inhibitors, primary screen, biochemical, fluorescence polarization, single point. Kelch-like ECH-associated protein 1 (Homo sapiens), Q14145. Keap1 Kelch-Nrf2 peptide fluorescence polarization, 1536-well. inhibition, % at 9.4 µM. 340,000 tested, 0.15% active; in the data active = inhibition above about 12%;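 note: human Keap1 Kelch domain with fluorescein labeled Nrf2 9mer peptide probe; 0% = neutral control wells and 100% = peptide positive control; higher means more block of Keap1 binding to Nrf2 peptide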
Target sequence (Q14145 whole entry, looked up, the tested form may be a part): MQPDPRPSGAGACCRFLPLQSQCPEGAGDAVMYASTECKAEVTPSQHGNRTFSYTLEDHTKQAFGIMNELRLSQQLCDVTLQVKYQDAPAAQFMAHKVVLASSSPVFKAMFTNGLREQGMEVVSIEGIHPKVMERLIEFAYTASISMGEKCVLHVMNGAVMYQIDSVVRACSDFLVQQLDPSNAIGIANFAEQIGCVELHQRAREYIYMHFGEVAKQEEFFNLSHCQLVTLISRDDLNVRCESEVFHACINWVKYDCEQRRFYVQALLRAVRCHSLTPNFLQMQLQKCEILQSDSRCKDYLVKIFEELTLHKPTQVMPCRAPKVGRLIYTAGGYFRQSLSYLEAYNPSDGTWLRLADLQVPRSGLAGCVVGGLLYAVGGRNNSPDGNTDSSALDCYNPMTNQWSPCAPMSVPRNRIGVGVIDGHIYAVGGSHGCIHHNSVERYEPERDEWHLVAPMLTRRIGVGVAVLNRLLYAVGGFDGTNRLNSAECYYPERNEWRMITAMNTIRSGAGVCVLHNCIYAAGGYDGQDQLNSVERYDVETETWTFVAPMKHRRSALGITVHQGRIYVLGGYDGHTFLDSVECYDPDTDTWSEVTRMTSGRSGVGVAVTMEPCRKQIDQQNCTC
CAL PDZ FP-2: CAL PDZ peptide-binding inhibitors, primary screen, biochemical, fluorescence polarization, Cer-tagged CAL PDZ, HTS; Golgi-associated PDZ and coiled-coil motif-containing protein (Homo sapiens), Q9HD26; 330,000 tested, 0.02% active; purified CAL PDZ, TMR-peptide fluorescence polarization, 1 h; inhibition, % at 20 µM;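 active = highest replicate inhibition of at least 40%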;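 note: plate controls were DMSO neutral control wells for no effect and unlabeled competitor peptide control wells for full effect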
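Material: tagged CAL PDZ domain; buffer or medium: 25 mM sodium phosphate pH 7.4, 150 mM NaCl, TCEP, IgG, Thesit; compound dosing: single point, 20 µM; schedule: 1 h incubation at room temperature before polarization reading; measured by: FP readout, S and P plane fluorescence; read-out basis: percent inhibition from loss of millipolarization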
miR-122 sensor: miR-122 Renilla sensor signal increase in Huh7, primary screen, miR-122 inhibitor project, cell-based, single point, plate reader | Huh7 miR-122 Renilla luciferase sensor, 48 h; neutral wells = 0, positive control = 100 | activation (reporter increase), % at 12.5 µM | 340,000 tested, 0.3% active;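 active = mean replicate activation score at least 90 and every replicate individually at or above 90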;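 note: higher luciferase means less miR-122 activity so hits act as miR-122 inhibitors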
An asterisk follows results filed as active; · = not tested or not shown; + = active, no number; [ ] = dose if it differs, or a comment.

SMILES	CAL PDZ FP-1	LANA DNA inh	Keap1 Nrf2 FP	CAL PDZ FP-2	miR-122 sensor
COc1ccc(NC(=O)N(C)C[C@H]2Oc3ccc(NC(=O)Nc4ccc(C(F)(F)F)cc4)cc3CC(=O)N([C@@H](C)CO)C[C@H]2C)cc1	·	·	·	·	200.8*[16.7 µM]
CCOc1ccc(S(=O)(=O)N2CN3CCN(C3)C2)cc1	62.5*	0.6	0.4	-0.3	-10.2
CC(C)C[C@@H](CO)NS(=O)(=O)c1c(F)cccc1F	35.2*	-0.6	-2.4	3.9	-5.8
O=C(Nc1ccc(Cl)cc1)c1ccc(OCC2CCCO2)cc1 (configuration not stated)	33.7*	1.1	0.2	0.5	·
O=c1[nH]c(/C=C/c2ccccc2F)nc2ccccc12	1.1	-1.2	3.4	15.0	3.1
COc1ccc(S(=O)(=O)N(C)C[C@H]2Oc3ccc(NC(=O)Nc4ccc(C(F)(F)F)cc4)cc3C(=O)N([C@H](C)CO)C[C@H]2C)cc1	·	·	·	·	135.7*[16.7 µM]
Cc1ccc(-c2n[nH]c(=O)c3ccccc23)cc1S(=O)(=O)Nc1ccccc1	-8.8	-6.0	-7.1	-4.8	77.4
CCN(CC)CCn1c(=S)[nH]c2ccc(Br)cc2c1=O	87.1*	-0.4	-5.5	4.0	·
COc1cc(NS(=O)(=O)c2ccc(OC)c(C)c2C)c(OC)cc1Cl	-3.3	-2.5	1.0	-1.6	271.6*
O=C(C=Cc1ccccc1)c1cc(Br)ccc1O	80.8*	0.7	-0.5	20.9	-5.1
C[C@H]1CN([C@@H](C)CO)C(=O)c2cc(NS(=O)(=O)c3cn(C)cn3)ccc2O[C@H]1CN(C)Cc1ccc(C(F)(F)F)cc1	·	·	·	·	-4.6[16.7 µM]
O=C(C[C@@H]1CC[C@H]2[C@@H](COC[C@H](O)CN2C(=O)c2ccccc2F)O1)N1CCN(c2ccccc2)CC1	·	·	·	·	-0.7[16.7 µM]
NC(=NCCc1ccc(Cl)cc1)NS(=O)(=O)c1ccc(F)cc1	45.6*	0.4	5.1	-1.2	·
O=C(C1CC1)N1CC[C@@H]2[C@H]1c1cc(-c3cccc(F)c3)ccc1N[C@@H]2CO	·	·	·	·	9.0[16.7 µM]
COc1ccc(OCC(O)CNC(=O)c2ccc(OC)cc2)cc1 (configuration not stated)	-0.6	-0.4	2.4	-1.0	·
CC(C)NC(=O)Nc1cccc2c1O[C@H](CN(C)C)[C@H](C)CN([C@@H](C)CO)C2=O	·	·	·	·	2.7[16.7 µM]
CC(=O)Nc1ccc(NS(=O)(=O)c2cccc3ccccc23)cc1	-4.7	-0.5	0.9	-1.4	73.4
CCCN(CC(=O)Nc1ccccc1OC)C(=O)c1ccccn1	74.1*	-1.6	4.3	-0.3	-0.3
COC(=O)c1cc(S(=O)(=O)N2CCN(c3ccccc3F)CC2)c[nH]1	-3.8	-1.2	1.5	-2.6	-2.7
COc1ccc(-n2nnnc2SCC(=O)N(C)C2CCS(=O)(=O)C2)cc1 (configuration not stated)	-2.0	1.9	-7.3	0.0	·
CCOc1cc(/C=C/c2ccc3cccc([N+](=O)[O-])c3n2)cc(Cl)c1O	3.3	-0.2	3.5	-0.6	112.7*
COc1cc(S(=O)(=O)Nc2cccc(C(=O)O)c2)c(OC)cc1Cl	-2.0	1.7	3.2	-2.1	8.7
COc1ccccc1N1CN(S(=O)(=O)c2ccc(C)cc2)c2nc3ccccc3nc21	110.0*	-1.2	-4.4	-0.2	-22.9
COc1ccccc1CNc1ccc2nnc(CCNC(=O)c3ccccc3)n2n1	54.4*	0.6	-5.5	-1.9	·
COc1ccc(S(=O)(=O)N2C[C@H](O)COC[C@H]3O[C@@H](CC(=O)NCCN4CCCCC4)CC[C@@H]32)cc1	·	·	·	·	0.6[16.7 µM]
SMILES	CAL PDZ FP-1	LANA DNA inh	Keap1 Nrf2 FP	CAL PDZ FP-2	miR-122 sensor
Cc1noc(C)c1NC(=O)N(C)C[C@@H]1OCCCC[C@@H](C)Oc2ccc(NC(=O)Cc3ccccc3)cc2C(=O)N([C@H](C)CO)C[C@H]1C	·	·	·	·	9.2[16.7 µM]
Cc1cc(-c2n[nH]c(=S)n2-c2ccccc2C)cs1	62.0*	1.6	-1.7	-1.3	·
Cc1cc(-c2ccc(C)c(S(=O)(=O)NCCc3ccco3)c2)on1	-4.9	-1.7	-13.2	-2.1	68.4
COc1cc(C(=O)OCC(=O)N2CCCCC2C)ccc1OCc1c(C)noc1C (configuration not stated)	45.7*	-2.4	5.1	0.1	-8.0
CCCCOc1ccc(S(=O)(=O)Nc2ccc(NC(C)=O)cc2)cc1	·	0.0	-4.0	-0.7	204.7*
NC(=NCCc1ccc(Cl)cc1)NS(=O)(=O)c1ccccc1	·	-0.7	-3.5	-0.3	-1.7
COc1ccccc1N(CC(=O)Nc1cc(S(=O)(=O)N(C)C)ccc1C)S(=O)(=O)c1cccs1	67.9*	5.6	2.2	6.6	10.1
CCOCc1cc(=O)[nH]c(SC)n1	70.4*	3.4	-5.5	-1.4	-6.2
C=CCn1c(-c2ccccc2OC)n[nH]c1=S	-2.2	-1.0	-1.3	-3.8	·
COCCn1c(C)cc(C2=NNC(=Nc3ccccc3)SC2)c1C	+	0.6	1.5	-1.1	-5.2
CCN(CC(=O)Nc1c(F)cccc1F)C(=O)CCCc1c[nH]c2ccccc12	-3.9	-1.3	0.8	-0.2	-1.1
Cc1ccc(C(=O)NCCCN2CCOCC2)cc1N1CCCC1=O	39.7*	0.2	6.3	·	-19.0
COc1ccc(-c2c(NC(=O)C(C)C)n(C)c3ccccc3c2=O)cc1	5.4	0.6	1.5	-0.6	-18.6
CCNC(=O)C[C@@H]1CC[C@H]2[C@H](COc3ccc(NC(=O)Nc4c(C)noc4C)cc3C(=O)N2C)O1	·	·	·	·	2.2[16.7 µM]
Cc1ccc2cccc(NC(=O)c3ccc(Br)o3)c2n1	70.4*	0.2	-1.5	-1.2	6.7
COCC(=O)Nc1ccc(S(=O)(=O)NCCc2ccccc2)cc1	·	2.9	0.7	-0.2	118.1*
CN(C(=O)COc1ccc(Cl)cc1Br)C1CCCCC1	70.6*	-2.5	3.1	-1.7	-0.9
Cc1cc(NS(=O)(=O)c2ccc(NC(=S)NC(=O)c3ccc(F)cc3)cc2)no1	-3.5	1.2	1.7	-0.2	·
Cc1ccc(NS(=O)(=O)c2ccc(-n3cccn3)cc2)cc1C	2.7	1.6	-4.6	-3.6	65.0
O=C(NNS(=O)(=O)c1ccc(Cl)cc1)c1cccc(S(=O)(=O)N2CCOCC2)c1	-7.2	-1.0	-0.1	-0.5	249.2*
Cc1ccccc1N1CC(O)(c2cccs2)[N+]2=C1CCCC2 (configuration not stated)	86.5*	-2.7	-2.5	6.2	·
Cc1cc(Cl)ccc1NNC(=O)c1cccs1	-3.5	0.3	-4.3	0.0	3.0

From PubChem BioAssay
